Experimental data from ChEMBL document CHEMBL1138113, “The design and synthesis of YC-1 analogues as probes for soluble guanylate cyclase” (Bioorg Med Chem Lett, 2006).

Columns and labels:
Format in all cases: functional
[1] = molecular target: T1, Soluble guanylate cyclase (Homo sapiens) (UniProt Q02153+O75343+P33402+Q02108); assay: Ratio of activation of sGC by compound over that of control, in presence of carbon monooxide (basal activity 33+/-3 nmol/min/mg in absence of CO)
[2] = molecular target: T1, Soluble guanylate cyclase (Homo sapiens); assay: Ratio of activation of sGC by compound over that of control, in absence of carbon monooxide (basal activity 33+/-3 nmol/min/mg)
[3] = molecular target: Soluble guanylate cyclase (Homo sapiens, UniProt O75343+P33402+Q02108+Q02153); assay: Effect on YC-1 mediated activation of sGC in presence of carbon monoxide
How it was run: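 Purified sGC from a baculovirus/Sf9 expression system, measured with CO by end-point assay in 4% v/v DMSO across a range of YC-1 concentrations, with and without a fixed level of the test compound. Assays ran 2 min in triplicate, and errors are mean + range/2. EC50 came from a four-parameter logistic fit.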

Soluble guanylate cyclase, sequence (Q02153 whole entry): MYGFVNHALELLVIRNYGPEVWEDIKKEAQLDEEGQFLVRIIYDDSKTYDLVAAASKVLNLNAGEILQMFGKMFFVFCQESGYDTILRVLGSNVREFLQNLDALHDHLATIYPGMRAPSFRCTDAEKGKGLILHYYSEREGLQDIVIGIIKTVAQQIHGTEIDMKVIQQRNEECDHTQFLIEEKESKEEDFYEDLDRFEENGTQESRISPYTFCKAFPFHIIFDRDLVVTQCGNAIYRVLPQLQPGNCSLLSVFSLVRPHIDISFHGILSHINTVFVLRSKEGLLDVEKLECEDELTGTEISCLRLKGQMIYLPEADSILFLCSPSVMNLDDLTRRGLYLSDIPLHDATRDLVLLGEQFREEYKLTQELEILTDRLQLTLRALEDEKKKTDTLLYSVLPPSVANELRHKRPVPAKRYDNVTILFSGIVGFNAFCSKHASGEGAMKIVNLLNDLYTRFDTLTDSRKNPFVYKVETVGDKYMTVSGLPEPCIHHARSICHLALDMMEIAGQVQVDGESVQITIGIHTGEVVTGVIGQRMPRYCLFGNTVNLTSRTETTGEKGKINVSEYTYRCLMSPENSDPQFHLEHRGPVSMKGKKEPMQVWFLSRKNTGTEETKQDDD
Soluble guanylate cyclase, sequence (O75343 whole entry): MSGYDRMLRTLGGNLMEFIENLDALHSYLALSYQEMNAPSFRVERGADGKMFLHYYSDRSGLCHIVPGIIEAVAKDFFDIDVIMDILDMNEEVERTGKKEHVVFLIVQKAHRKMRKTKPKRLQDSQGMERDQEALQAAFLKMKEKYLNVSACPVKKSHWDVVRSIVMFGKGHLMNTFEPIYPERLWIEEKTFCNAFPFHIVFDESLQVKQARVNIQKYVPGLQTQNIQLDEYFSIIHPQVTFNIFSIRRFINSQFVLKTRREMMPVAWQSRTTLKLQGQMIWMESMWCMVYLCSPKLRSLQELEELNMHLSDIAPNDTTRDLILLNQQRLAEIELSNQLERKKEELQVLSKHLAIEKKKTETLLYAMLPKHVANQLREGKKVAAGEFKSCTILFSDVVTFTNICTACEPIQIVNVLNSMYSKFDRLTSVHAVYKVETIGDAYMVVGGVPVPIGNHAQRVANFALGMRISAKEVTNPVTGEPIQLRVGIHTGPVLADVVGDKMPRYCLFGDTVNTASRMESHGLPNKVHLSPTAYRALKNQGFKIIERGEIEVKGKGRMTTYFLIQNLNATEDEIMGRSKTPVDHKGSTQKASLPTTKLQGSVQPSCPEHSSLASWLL
Soluble guanylate cyclase, sequence (P33402 whole entry): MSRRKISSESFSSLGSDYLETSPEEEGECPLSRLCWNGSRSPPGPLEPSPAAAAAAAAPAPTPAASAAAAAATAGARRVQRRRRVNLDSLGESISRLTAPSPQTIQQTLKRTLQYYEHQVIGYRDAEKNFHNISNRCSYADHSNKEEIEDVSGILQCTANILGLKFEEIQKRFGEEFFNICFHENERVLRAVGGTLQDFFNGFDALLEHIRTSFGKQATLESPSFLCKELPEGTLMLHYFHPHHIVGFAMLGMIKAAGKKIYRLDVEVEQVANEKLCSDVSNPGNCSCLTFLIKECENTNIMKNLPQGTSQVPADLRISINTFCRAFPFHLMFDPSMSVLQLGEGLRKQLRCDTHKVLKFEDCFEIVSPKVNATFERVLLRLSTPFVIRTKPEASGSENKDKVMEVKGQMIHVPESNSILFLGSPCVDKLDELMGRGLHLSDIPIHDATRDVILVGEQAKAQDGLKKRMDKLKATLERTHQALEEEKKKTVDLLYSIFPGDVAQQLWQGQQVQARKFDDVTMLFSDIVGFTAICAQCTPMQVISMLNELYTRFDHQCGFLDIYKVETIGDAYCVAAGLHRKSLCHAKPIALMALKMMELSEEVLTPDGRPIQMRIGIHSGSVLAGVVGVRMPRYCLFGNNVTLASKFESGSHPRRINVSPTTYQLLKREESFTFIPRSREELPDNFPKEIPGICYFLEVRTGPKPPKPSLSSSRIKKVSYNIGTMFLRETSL
Soluble guanylate cyclase, sequence (Q02108 whole entry): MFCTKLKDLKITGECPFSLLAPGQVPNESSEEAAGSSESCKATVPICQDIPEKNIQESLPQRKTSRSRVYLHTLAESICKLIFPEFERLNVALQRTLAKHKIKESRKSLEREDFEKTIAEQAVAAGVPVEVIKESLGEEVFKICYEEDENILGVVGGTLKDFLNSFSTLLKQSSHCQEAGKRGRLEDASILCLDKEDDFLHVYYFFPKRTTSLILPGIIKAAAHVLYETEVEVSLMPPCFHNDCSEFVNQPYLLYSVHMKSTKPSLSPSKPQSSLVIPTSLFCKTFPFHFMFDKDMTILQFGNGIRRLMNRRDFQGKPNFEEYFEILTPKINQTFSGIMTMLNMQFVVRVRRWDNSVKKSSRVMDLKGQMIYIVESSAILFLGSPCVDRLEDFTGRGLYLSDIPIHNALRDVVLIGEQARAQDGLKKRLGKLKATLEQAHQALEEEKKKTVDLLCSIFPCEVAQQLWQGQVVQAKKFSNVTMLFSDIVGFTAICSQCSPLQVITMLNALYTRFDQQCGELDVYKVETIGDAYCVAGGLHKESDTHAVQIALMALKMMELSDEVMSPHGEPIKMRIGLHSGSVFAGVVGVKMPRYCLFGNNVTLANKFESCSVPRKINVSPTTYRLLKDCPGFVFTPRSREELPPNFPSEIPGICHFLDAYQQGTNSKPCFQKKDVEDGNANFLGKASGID

Row | Compound | Activity [1] | Activity [2] | EC50 [3] [µM]
1 | [N-]=[N+]=Nc1ccc2c(-c3ccc(CO)o3)nn(Cc3ccccc3)c2c1 | 29 | 3.4 | 21.9
2 | [N-]=[N+]=Nc1ccc(Cn2nc(-c3ccc(CO)o3)c3ccccc32)cc1 | 20.3 | 4.7 | 
3 | [N-]=[N+]=Nc1ccc2c(c1)c(-c1ccc(CO)o1)nn2Cc1ccccc1 | 4.4 | 1.7 | 
4 | OCc1ccc(-c2nn(Cc3ccccc3)c3ccccc23)o1 | 139 | 9.2 | 
5 | [N-]=[N+]=Nc1cccc(Cn2nc(-c3ccc(CO)o3)c3ccccc32)c1 | 7.1 | 2 | 
